Compounds with a hit are over-represented: about 3.5% of the library has one in this group of screens.
RGS4 pot: RGS4 potentiators or activators, primary screen, cell-based, HEK293 M3R inducible RGS4, calcium flux; carbachol calcium flux Fluo4; hits give low values; B-score at 10 µM; 0.92% of 310,000 active; AID 463111, 2010;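 active = B-score of the integrated calcium signal more than 4 SD below the library mean, with starting fluorescence not abnormally high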;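 also: negative B-score means reduced calcium response which marks RGS4 activation or potentiation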
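System – HEK293 FlpIn-TREx cells, stable M3R, doxycycline-inducible RGS4 · Reagent – ECmax carbachol challenge · Times – compound preincubation 20 min at room temperature before agonist · Technique – Fluo4 fluorescence kinetic imaging of calcium · Measure – B score of integrated Fluo4 ratio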
RGS4 inh: RGS4 inhibitors, primary screen, cell-based, HEK293 M3R inducible RGS4, calcium flux; Regulator of G-protein signaling 4 (Homo sapiens), P49798; Fluo-4 calcium flux; hits give high values; triggered by carbachol at its EC20; B-score at 10 µM; 0.45% of 310,000 active; AID 463165, 2010;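 active = B-score, a plate-corrected calcium signal, over three deviations above library mean, with baseline fluorescence within five deviations of library mean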;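 also: RGS4 expression induced by doxycycline in cells with stable M3 receptor; B-score is computed from the integrated fluorescence ratio over baseline after carbachol; higher B-score means a larger calcium signal and so more RGS4 inhibition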
Target sequence (P49798 whole entry, looked up): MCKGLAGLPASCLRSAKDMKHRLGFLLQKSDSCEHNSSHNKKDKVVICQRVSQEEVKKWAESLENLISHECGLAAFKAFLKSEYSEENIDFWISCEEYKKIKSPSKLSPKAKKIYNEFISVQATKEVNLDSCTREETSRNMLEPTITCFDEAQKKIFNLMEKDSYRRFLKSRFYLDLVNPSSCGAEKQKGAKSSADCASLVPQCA
MrgX1 PAM: positive allosteric modulators of MrgX1, primary screen, HEK293 cells, Fluo-4 calcium flux; B-score at 10 µM; AID 588675, 2011; 0.63% of 310,000 active; FDSS; hits give high values;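 active = plate-corrected calcium response at least 3 library SD above typical, normal starting fluorescence, not activating the receptor alone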;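 also: compound read alongside a low EC10 to EC30 dose of BAM8-22 agonist; peak minus trough fluorescence over baseline measured at the second addition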
Target sequence (Q96LB2 whole entry, looked up): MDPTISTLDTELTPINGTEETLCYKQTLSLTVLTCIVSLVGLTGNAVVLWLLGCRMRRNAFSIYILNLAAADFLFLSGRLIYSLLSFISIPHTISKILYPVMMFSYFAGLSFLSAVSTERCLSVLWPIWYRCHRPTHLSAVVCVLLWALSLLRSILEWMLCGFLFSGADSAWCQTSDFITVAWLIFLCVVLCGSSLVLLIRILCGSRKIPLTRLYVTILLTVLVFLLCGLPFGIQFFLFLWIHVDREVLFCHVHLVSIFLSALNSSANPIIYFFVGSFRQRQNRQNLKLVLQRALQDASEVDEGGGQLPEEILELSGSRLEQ
MrgX1 agonist: agonists of human MrgX1 receptor, primary screen, HEK293 cells, Fluo-4 calcium flux | Mas-related G-protein coupled receptor member X1 (Homo sapiens), Q96LB2 | Fluo-4 calcium fluorescence, agonist mode; hits give high values | B-score at 10 µM | 0.44% of 310,000 active | AID 588627, 2011;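 active = calcium response B-score plate-corrected fluorescence ratio at least 3 library SD, with starting fluorescence B-score inside 5 SD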
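Test system: HEK293 cells stably expressing human MrgX1 receptor; Input: fifteen thousand cells per well; Dosing: compound delivered in addition one of three; Schedule: overnight seeding, then 1 h dark dye loading; Technique: Fluo-4 NW calcium fluorescence; Measure: B-scored fluorescence response ratio; Controls: positive and negative controls per plate.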
MrgX1 antagonist: antagonists of human MrgX1 receptor, primary screen, HEK293 cells, Fluo-4 calcium flux. AID 588676, 2011. BAM8-22 antagonism; hits give low values. B-score at 10 µM. 1.3% of 310,000 active;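 active = calcium-response B-score plate-corrected more than 3 library SD below zero, starting fluorescence within 5 deviations, no agonist response on first addition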;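 also: peak minus trough fluorescence over baseline after final BAM8-22 challenge near maximal dose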
Starred values were filed as active, the others as inactive; i = inactive; · = no result shown; ! = repeats disagree.

SMILES	RGS4 pot	RGS4 inh	MrgX1 PAM	MrgX1 agonist	MrgX1 antagonist
Nc1nc(Nc2cccc(Cl)c2)nc(NCCO)c1[N+](=O)[O-]	i	i	i	i	i
C=CCNC(=O)c1cccc(NS(=O)(=O)c2ccc(Cl)cc2)c1	i	i	i	i	i
COc1ccc(CCNC(=O)C23CN(Cc4ccccc4)CC2C(c2cccc([N+](=O)[O-])c2)=NO3)cc1 (centres undefined)	i	i	i	i	-8.34*
CC(Oc1ccc(Cl)cc1Cl)c1nc(-c2ccc(NC(=O)c3ccco3)cc2)no1 (centres undefined)	i	i	i	i	-4.97*
COc1ccc(CC(=O)NC(=S)NNC(=O)COc2c(C)cccc2C)cc1	i	i	i	27.3*	i
Cc1ccc(N(CC2CO2)S(=O)(=O)c2ccc(C)cc2)cc1 (centres undefined)	i	i	i	i	i
O=C(Nc1nnc(C2=COCCO2)o1)c1cccc([N+](=O)[O-])c1	i	i	i	i	i
NC(=O)C(CC(=O)O)NC(=O)[C@@H]1CCOc2c(I)cc([N+](=O)[O-])cc2C(=O)N[C@@H](CCC(=O)O)C(=O)N[C@@H](CO)C(=O)N1 (some centres undefined)	·	·	i	i	-6.08*
Cc1ccc(C(=O)N2CCCC(c3ccc(Cl)cc3)=N2)cc1	i	i	i	i	i
CN1CCN(CCCNC(=O)c2ccc(/C=C3\Sc4ccccc4N(Cc4ccccc4F)C3=O)cc2)CC1	i	i	·	·	·
COc1ccc2cc(CN(CCc3ccccc3)Cc3nnnn3Cc3ccco3)c(=O)[nH]c2c1	i	i	i	i	i
C/C(=N/N=C(/N)SCc1ccccc1)C(C)(C)C	i	i	9.86*	i	i
CC(C)NC(=S)n1cc(C(=O)c2cc(Cl)cc(Cl)c2O)cn1	i	i	i	i	i
CCCN(C(=O)c1ccc(OCC(C)C)cc1)c1c(N)n(Cc2ccccc2)c(=O)[nH]c1=O	i	i	i	i	i
Cc1ccc(SCCNS(=O)(=O)c2ccc(F)cc2)cc1	i	i	i	i	i
Cc1ccc(N(CC2CO2)S(=O)(=O)c2ccc([N+](=O)[O-])cc2)cc1 (centres undefined)	i	i	7.39*	i	i
COc1ccc(NC(=O)C/C(C)=N/NC(=O)C(=O)NC2CCCCC2)c(OC)c1	i	i	9.21*	i	i
CCN1CCN(c2c(Cl)cccc2NC(=O)c2ccc([N+](=O)[O-])o2)CC1	-7.54*	i	i	i	i
CN(C)/C=C1\SC(=S)N(c2ccc(Br)cc2)C1=O	i	i	i	i	-4.89*
CCC(C)n1c(=S)[nH]c2c(sc3ccc([N+](=O)[O-])cc32)c1=O (centres undefined)	i	i	9.21*	i	i
CN(C)CCC(O)(c1ccccc1)c1ccccc1	i	i	i	i	i
Cc1ccc(S(=O)(=O)c2nnn3c2nc(NC2CCN(Cc4ccccc4)CC2)c2ccccc23)cc1C	i	i	8.27*	i	-11*
N=C1/C(=C\c2ccc(OC(=O)c3ccco3)cc2)C(=O)N=C2SC(N3CCCCC3)=NN12	i	i	i	i	i
O=C(Cc1ccccc1)NC(NC(=O)Cc1ccccc1)c1cccc([N+](=O)[O-])c1	i	i	i	i	i
COc1ccc(C(=O)N2c3ccccc3C=CC2C#N)cc1 (centres undefined)	-7.42*	i	i	i	i
SMILES	RGS4 pot	RGS4 inh	MrgX1 PAM	MrgX1 agonist	MrgX1 antagonist
O=C(Nc1cccnc1)c1ccc(NS(=O)(=O)c2cccc([N+](=O)[O-])c2)cc1	i	i	14.5*	i	i
CCOc1ncccc1C(=O)Nc1cccc(C(=O)Nc2cccc(S(=O)(=O)CCO)c2)c1	i	i	i	i	-5.27*
Cc1cc(/C=C2/C(=N)N3C(=NC2=O)SN=C3S(C)(=O)=O)c(C)n1-c1ccccc1F	i	i	11.2*	i	i
CCN(CC(=O)Nc1cc(Cl)ccc1C)C(=O)c1cc([N+](=O)[O-])ccc1N1CCOCC1	i	i	i	i	i
CCn1c2ccc(C)cc2c2nnc(NN)nc21	i	i	i	28.9*	i
CCN(CC)S(=O)(=O)c1cc(C)c(C)cc1Br	i	i	i	i	i
c1ccc(Nc2ncnc3sc4c(c23)CCC4)cc1	i	i	i	i	i
COc1ccc(C(=O)COc2ccccc2C(=O)Nc2ccccc2)cc1	i	i	i	i	i
O=C(c1ccc([N+](=O)[O-])cc1)N1CCSC1c1cccc(Cl)c1 (centres undefined)	-7.53*	i	i	i	i
CC(C)Cn1c(N)c(C(=O)COC(=O)c2cc(C(F)(F)F)nc3ccccc23)c(=O)n(C)c1=O	·	·	i	i	i
O=C(Nc1ccc(Cc2ccncc2)cc1)c1ccc([N+](=O)[O-])o1	i	i	i	i	i
COc1ccccc1C(=O)NC(CCSC)C(=O)OC(C)C(N)=O (centres undefined)	i	i	12.1*	i	i
O=C(CSc1nc2ccccc2c(=O)n1-c1ccc(F)cc1F)c1c[nH]c2ccccc12	i	i	i	i	-5.08*
Cc1ccc2[nH]c3c(c2c1)CN(C(=O)CN1CCN(c2cccc(C)c2C)CC1)CC3	i	i	i	i	i
CCC(=O)c1ccc(OCC(=O)NCCc2ccccn2)cc1	i	i	i	i	i
CCN(CC)C(=O)CSC(Nc1ccc(F)cc1)=C(C#N)C#N	i	i	i	44.2*	i
Oc1ccc(-c2csc(-c3cccnc3)n2)cc1O	i	i	i	i	i
CCOC(=O)[C@@H]1[C@H]2COc3ccc(Br)cc3[C@@H]2N2C(=O)N(c3ccccc3)C(=O)[C@@]12C	i	i	i	i	i
C/C(=N/Nc1ccc([N+](=O)[O-])cc1)c1c[nH]c2ccccc12	i	i	i	i	-4.89*
CN1CCc2c(sc(NC(=O)c3ccc4ccccc4c3)c2C(N)=O)C1	i	i	i	37.5*	i
CC(/C=N/NC(=O)c1ccc(Cn2cc([N+](=O)[O-])cn2)o1)=C\c1ccccc1	i	i	i	i	-5.35*
C=CCNC(=O)C(=O)c1c(-c2ccccc2)[nH]c2ccccc12	i	i	i	i	i
COc1ccc(/C=N/Nc2ncnc3sc(C)c(C)c23)cc1	i	i	12*	i	i
CCOc1ccccc1N1CCN(C(=O)c2cc(-c3cc(OC)ccc3OC)nc3ccccc23)CC1	-7.42*	i	i	i	i
CC1CC(C)CN(C(=O)CCCNC(=O)c2ccc(Cl)cc2)C1 (centres undefined)	i	i	i	i	i
O=C(Nc1ccc2c(c1)OCO2)N1CCN(Cc2ccco2)CC1	i	i	i	i	i
O=C(N1CCN(c2ccccn2)CC1)N1c2ccccc2Sc2ccccc21	-7.4*	i	i	i	i

Compound activity deposited in PubChem by Johns Hopkins Ion Channel Center.
